Data reported in ChEMBL document CHEMBL3632509, “Inhibition of Inflammatory and Neuropathic Pain by Targeting a Mu Opioid Receptor/Chemokine Receptor5 Heteromer (MOR-CCR5)” (J Med Chem, 2015).
Active and inactive are the calls of the source.

Legend:
Mus musculus [1] = test: Antinociceptive activity in normal ICR-CD1 mouse assessed as withdrawal latency for radiant heat at 1000 pmol, icv by tail flick assay; assay type: functional
How it was run: (§1)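 Male ICR-CD1 mice (17–25 g); LPS groups given LPS 1 mg/kg i.p. 24 h before testing, others untreated. Compound dissolved in 5% DMSO, diluted to <1% DMSO, given i.t. or i.c.v. in 5 µl to conscious mice. Radiant-heat tail flick, latency before and at peak time after drug, 10 s cut-off; %MPE = (test−control)/(10−control)×100. At least three groups of 8–10 mice per dose–response curve, each mouse used once.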

Mus musculus [2] = test: Selectivity ratio of ED50 for antinociceptive activity in i.c.v dosed LPS-induced ICR-CD1 mouse thermal hyperalgesia model to ED50 for i.t dosed LPS-induced ICR-CD1 mouse thermal hyperalgesia model; assay type: functional
How it was run: (§2)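 Ratios compare i.c.v. with i.t. dosing, or untreated mice with LPS-pretreated mice (1 mg/kg i.p., 24 h). All mice are male ICR-CD1.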

Mus musculus [3] = test: Selectivity ratio of ED50 for antinociceptive activity in i.c.v dosed ICR-CD1 mouse to ED50 for i.t dosed ICR-CD1 mouse; assay type: functional; how it was run: as §2
[4] = target: C-C chemokine receptor type 5 (Homo sapiens) (UniProt P51681); test: Antagonist activity at CCR5 receptor (unknown origin) expressed in HEK293 cells assessed as inhibition of CCl5-induced calcium release at 1 uM by FLIPR assay; assay type: functional, cell-based
Chain of C-C chemokine receptor type 5 (Homo sapiens) (P51681 whole entry, looked up): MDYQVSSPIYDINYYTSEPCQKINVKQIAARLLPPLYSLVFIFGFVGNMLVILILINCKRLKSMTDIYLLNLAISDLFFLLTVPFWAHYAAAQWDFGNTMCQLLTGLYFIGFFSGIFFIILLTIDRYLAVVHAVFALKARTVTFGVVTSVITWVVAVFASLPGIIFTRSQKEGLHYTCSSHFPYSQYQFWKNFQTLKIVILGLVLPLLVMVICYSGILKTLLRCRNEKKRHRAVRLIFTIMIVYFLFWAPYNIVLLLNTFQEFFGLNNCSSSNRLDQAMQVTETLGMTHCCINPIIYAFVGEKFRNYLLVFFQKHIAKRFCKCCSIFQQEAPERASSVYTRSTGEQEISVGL

Mus musculus [5] = species: Mus musculus; test: Antinociceptive activity in LPS-induced ICR-CD1 mouse thermal hyperalgesia model assessed as withdrawal latency for radiant heat at 1000 pmol i.c.v by tail flick assay; assay type: functional; how it was run: as §1
Mus musculus [6] = species: Mus musculus; test: Antinociceptive activity in LPS-induced ICR-CD1 mouse thermal hyperalgesia model assessed as withdrawal latency for radiant heat at 1000 pmol i.t by tail flick assay; assay type: functional; how it was run: as §1
Mus musculus [7] = species: Mus musculus; test: Antinociceptive activity in normal ICR-CD1 mouse assessed as withdrawal latency for radiant heat at 1000 pmol, it by tail flick assay; assay type: functional; how it was run: as §1
Mus musculus [8] = test: Selectivity ratio of ED50 for antinociceptive activity in i.t dosed normal ICR-CD1 mouse to ED50 for i.t dosed LPS-induced ICR-CD1 mouse thermal hyperalgesia model; assay type: functional; how it was run: as §2
Mus musculus [9] = species: Mus musculus; test: Antinociceptive activity in LPS-induced ICR-CD1 mouse thermal hyperalgesia model assessed as withdrawal latency for radiant heat at 500 pmol i.c.v by tail flick assay; assay type: functional; how it was run: as §1
Mus musculus [10] = test: Antinociceptive activity in i.t dosed LPS-induced ICR-CD1 mouse thermal hyperalgesia model assessed as withdrawal latency for radiant heat by tail flick assay relative to morphine; assay type: functional
Mus musculus [11] = test: Antinociceptive activity in i.t dosed LPS-induced ICR-CD1 mouse thermal hyperalgesia model assessed as withdrawal latency for radiant heat by tail flick assay relative to TAK-220 and N-((4aS,7S,7aR,12bS)-4a,9-Dihydroxy-3-methyl-2,3,4,4a,5,6,7,7a-octahydro-1H-4,12-methanobenzofuro[3,2-e][…]-7-yl)-2-((3,7,17-trioxo-5-oxa-2,8,16-triazaoctadecan-18-yl)oxy)acetamide combination; assay type: functional
Mus musculus [12] = test: Toxicity in i.t dosed ICR-CD1 mouse at ED50 after 24 hrs; assay type: organism-based; settings: in vivo, icv_or_intrathecal
How it was run: (§3)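 Acute tolerance in male ICR-CD1 mice, either untreated or given LPS 1 mg/kg i.p. 24 h before testing. The ED80–90 dose is given i.t. or i.c.v. (5 µl, <1% DMSO) on day 1. The same dose is given again 24 h later to the same mouse and retested by radiant-heat tail flick (10 s cut-off, %MPE).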

Mus musculus [13] = test: Antinociceptive activity in i.t dosed normal ICR-CD1 mouse assessed as withdrawal latency for radiant heat by tail flick assay; assay type: functional; how it was run: as §1
Mus musculus [14] = test: Antinociceptive activity in i.t dosed LPS-induced ICR-CD1 mouse thermal hyperalgesia model assessed as withdrawal latency for radiant heat by tail flick assay; assay type: functional; how it was run: as §1
Mus musculus [15] = test: Toxicity in i.t dosed LPS-induced ICR-CD1 mouse thermal hyperalgesia model at ED50 after 24 hrs; assay type: organism-based; settings: in vivo, icv_or_intrathecal; how it was run: as §3
Mus musculus [16] = test: Antinociceptive activity in i.t dosed LPS-induced ICR-CD1 mouse thermal hyperalgesia model assessed as withdrawal latency for radiant heat at ED50 by tail flick assay in presence of 45 mg/kg, ip minocycline; assay type: functional, organism-based
How it was run: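 Male ICR-CD1 mice get LPS 1 mg/kg i.p. and 24 h later minocycline HCl 45 mg/kg i.p. in distilled water. Test compound is given i.t. 4 h after minocycline. Antinociception is read by radiant-heat tail flick (10 s cut-off) as %MPE. The ED50 comes from a dose–response curve, groups of n=8.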

Mus musculus [17] = test: Antinociceptive activity in normal ICR-CD1 mouse assessed as withdrawal latency for radiant heat at 500 pmol, icv by tail flick assay; assay type: functional; how it was run: as §1
Mus musculus [18] = test: Antinociceptive activity in i.c.v dosed LPS-induced ICR-CD1 mouse thermal hyperalgesia model assessed as withdrawal latency for radiant heat by tail flick assay; assay type: functional; how it was run: as §1
Mus musculus [19] = test: Antinociceptive activity in normal ICR-CD1 mouse assessed as withdrawal latency for radiant heat at 250 pmol, icv by tail flick assay; assay type: functional; how it was run: as §1
Mus musculus [20] = test: Toxicity in i.c.v dosed LPS-induced ICR-CD1 mouse thermal hyperalgesia model at ED50 after 24 hrs; assay type: organism-based; settings: in vivo, icv_or_intrathecal; how it was run: as §3
Mus musculus [21] = species: Mus musculus; test: Antinociceptive activity in normal ICR-CD1 mouse assessed as withdrawal latency for radiant heat at 500 pmol, it by tail flick assay; assay type: functional; how it was run: as §1
Mus musculus [22] = test: Antinociceptive activity in i.c.v dosed normal ICR-CD1 mouse assessed as withdrawal latency for radiant heat by tail flick assay; assay type: functional; how it was run: as §1
Mus musculus [23] = test: Toxicity in i.c.v dosed ICR-CD1 mouse at ED50 after 24 hrs; assay type: organism-based; settings: in vivo, icv_or_intrathecal; how it was run: as §3
Mus musculus [24] = test: Antinociceptive activity in i.t dosed complete Freund's adjuvant-induced ICR-CD1 mouse mechanical hyperalgesia model by von Frey test; assay type: functional
Mus musculus [25] = test: Antinociceptive activity in i.t dosed LPS-induced ICR-CD1 mouse thermal hyperalgesia model assessed as withdrawal latency for radiant heat at ED50 after 24 hrs by tail flick assay; assay type: functional; how it was run: as §3

| Compound | Ratio ED50 (Mus musculus [2]) | Ratio ED50 (Mus musculus [3]) | MPE (Mus musculus [5]) | Selectivity Index (Mus musculus [11]) | Activity (Mus musculus [12]) | ED50 (Mus musculus [13]) | ED50 (Mus musculus [14]) | Activity (Mus musculus [15]) | ED50 (Mus musculus [18]) | Activity (Mus musculus [20]) | also measured |
| --- | --- | --- | --- | --- | --- | --- | --- | --- | --- | --- | --- |
| CC(=O)N1CCC(C(=O)N(CCCN2CCC(Cc3ccc(C(N)=O)cc3)CC2)c2ccc(C)c(Cl)c2)CC1 | 6.48 | 1 | 7.6% |  |  |  |  |  |  |  | MPE (Mus musculus [1]): 26.2%; Activity [4]: Active; MPE (Mus musculus [6]): 49%; MPE (Mus musculus [7]): 34.2% |
| Cc1ccc(N(CCCN2CCC(Cc3ccc(C(N)=O)cc3)CC2)C(=O)C2CCN(C(=O)COCC(=O)NCCCCCCCCCCNC(=O)COCC(=O)N[C@H]3CC[C@@]4(O)[C@H]5Cc6ccc(O)c7c6[C@@]4(CCN5C)[C@H]3O7)CC2)cc1Cl |  |  |  | 3559 | Non-toxic | 45.75 pmol | 0.01461 pmol | Non-toxic |  |  | Selectivity Index (Mus musculus [8]): 3000; MPE (Mus musculus [9]): 41.1%; fold change (FC) (Mus musculus [10]): 1500; Activity (Mus musculus [16]): inactive; MPE (Mus musculus [17]): 49.7% |
| Cc1ccc(N(CCCN2CCC(Cc3ccc(C(N)=O)cc3)CC2)C(=O)C2CCN(C(=O)COCC(=O)NCCCCCCCNC(=O)COCC(=O)N[C@H]3CC[C@@]4(O)[C@H]5Cc6ccc(O)c7c6[C@@]4(CCN5C)[C@H]3O7)CC2)cc1Cl | 60.68 | 1.5 |  | 4.5 | Toxic | 166.4 pmol | 11.41 pmol | Non-toxic | 692.4 pmol | Toxic | MPE (Mus musculus [19]): 35.9% |
| CNC(=O)COCC(=O)NCCCCCCCNC(=O)COCC(=O)N1CCC(C(=O)N(CCCN2CCC(Cc3ccc(C(N)=O)cc3)CC2)c2ccc(C)c(Cl)c2)CC1 |  |  | 51.9% |  |  |  |  |  |  |  | MPE (Mus musculus [21]): 28.1%; MPE (Mus musculus [6]): 32.4%; MPE (Mus musculus [17]): 43.9% |
| Cc1ccc(N(CCCN2CCC(Cc3ccc(C(N)=O)cc3)CC2)C(=O)C2CCN(C(=O)COCC(=O)NCCNC(=O)COCC(=O)N[C@H]3CC[C@@]4(O)[C@H]5Cc6ccc(O)c7c6[C@@]4(CCN5C)[C@H]3O7)CC2)cc1Cl | 5.32 | 3.29 |  | 4.9 | Non-toxic | 32.34 pmol | 10.6 pmol | Non-toxic | 56.41 pmol | Toxic | ED50 (Mus musculus [22]): 106.6 pmol; Activity (Mus musculus [23]): Toxic |
| CNC(=O)COCC(=O)NCCCCCCCNC(=O)COCC(=O)N[C@H]1CC[C@@]2(O)[C@H]3Cc4ccc(O)c5c4[C@@]2(CCN3C)[C@H]1O5 | 7.93 | 0.95 |  |  | Toxic | 113.3 pmol | 21.29 pmol | Toxic | 168.9 pmol | Toxic | ED50 (Mus musculus [22]): 108.2 pmol; Activity (Mus musculus [23]): Toxic |
| Cc1ccc(N(CCCN2CCC(Cc3ccc(C(N)=O)cc3)CC2)C(=O)C2CCN(C(=O)COCC(=O)NCCCCCCCCCCCCNC(=O)COCC(=O)N[C@H]3CC[C@@]4(O)[C@H]5Cc6ccc(O)c7c6[C@@]4(CCN5C)[C@H]3O7)CC2)cc1Cl |  | 2.97 | 55.7% | 0.4 | Toxic | 336.9 pmol | 122.7 pmol | Toxic |  |  | MPE (Mus musculus [1]): 27.6% |
| CN1CC[C@]23c4c5ccc(O)c4O[C@H]2[C@@H](O)C=C[C@H]3[C@H]1C5 [MORPHINE] | 8 | 11 |  |  |  | 27 pmol | 35 pmol |  |  |  | ED50 (Mus musculus [24]): 15 pmol |
| Cc1ccc(N(CCCN2CCC(Cc3ccc(C(N)=O)cc3)CC2)C(=O)C2CCN(C(=O)COCC(=O)NCCCCCNC(=O)COCC(=O)N[C@H]3CC[C@@]4(O)[C@H]5Cc6ccc(O)c7c6[C@@]4(CCN5C)[C@H]3O7)CC2)cc1Cl | 6.38 | 3.14 |  | 4.8 | Toxic | 370.6 pmol | 10.92 pmol | Non-toxic | 187.1 pmol | Toxic | ED50 (Mus musculus [22]): 358.2 pmol; Activity (Mus musculus [23]): Toxic |
| Cc1ccc(N(CCCN2CCC(Cc3ccc(C(N)=O)cc3)CC2)C(=O)C2CCN(C(=O)COCC(=O)NCCCCCCCCCNC(=O)COCC(=O)N[C@H]3CC[C@@]4(O)[C@H]5Cc6ccc(O)c7c6[C@@]4(CCN5C)[C@H]3O7)CC2)cc1Cl | 118.62 | 63.98 | 63.1% | 6.2 | Non-toxic | 15.83 pmol | 8.43 pmol |  |  |  | MPE (Mus musculus [1]): 54.5%; MPE (Mus musculus [25]): 24% |
| CNC(=O)COCC(=O)N1CCC(C(=O)N(CCCN2CCC(Cc3ccc(C(N)=O)cc3)CC2)c2ccc(C)c(Cl)c2)CC1 |  |  |  |  |  |  |  |  |  |  | Activity [4]: Active |
